Screens (PubChem BioAssay)
The list is not random: actives were taken first. Their share in the collection is about 1.1%.
Calpain2 inh = inhibitors of pig calpain II, primary screen, biochemical, fluorogenic peptide substrate, 1536-well. purified calpain II, 30 min. inhibition, % at 16 µM. hit rate 0.37% among 220,000;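 active = inhibition above about 50%, limit read from the data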
Rad51 HR inh = human RAD51 strand exchange inhibitors, primary screen, biochemical, fluorescence | hit rate 0.085% among 200,000 | inhibition, % at 10 µM | DNA repair protein RAD51 homolog 1 (Homo sapiens), Q06609 | hRad51 DNA strand exchange, fluorescence dequenching | AID 1385, 2008;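 active = inhibition above 40% at the single screening dose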;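 note: 0% = DMSO control wells and 100% = blanks with heterologous ssDNA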
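Material: human Rad51–ssDNA filaments; Probe or stimulus: labelled 47-mer dsDNA for strand exchange; Doses: single 10 µM dose; Incubation: 37 °C 15-min filament assembly, 30-min compound preincubation, 15-min exchange; Technique: FRET fluorescence dequenching, excitation 485 nm, emission 520 nm; Measure: Fluorescence-based percent inhibition, control- and blank-normalised; Benchmarks: plate control and blank wells.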
PMI activator = activators of human PMI, primary screen, biochemical, fluorescence intensity, near-Km mannose 6-phosphate; Mannose-6-phosphate isomerase (Homo sapiens), P34949; purified human PMI, coupled resazurin fluorescence, 20 min; stronger effect = higher value; 1 = vehicle control, 0 substrate-free wells; activation factor at 20 µM; hit rate 0.005% among 190,000; AID 1214, 2008;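 active = activation factor of 2 or more at 20 µM, relative to plate controls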
Target sequence (P34949 whole entry, looked up): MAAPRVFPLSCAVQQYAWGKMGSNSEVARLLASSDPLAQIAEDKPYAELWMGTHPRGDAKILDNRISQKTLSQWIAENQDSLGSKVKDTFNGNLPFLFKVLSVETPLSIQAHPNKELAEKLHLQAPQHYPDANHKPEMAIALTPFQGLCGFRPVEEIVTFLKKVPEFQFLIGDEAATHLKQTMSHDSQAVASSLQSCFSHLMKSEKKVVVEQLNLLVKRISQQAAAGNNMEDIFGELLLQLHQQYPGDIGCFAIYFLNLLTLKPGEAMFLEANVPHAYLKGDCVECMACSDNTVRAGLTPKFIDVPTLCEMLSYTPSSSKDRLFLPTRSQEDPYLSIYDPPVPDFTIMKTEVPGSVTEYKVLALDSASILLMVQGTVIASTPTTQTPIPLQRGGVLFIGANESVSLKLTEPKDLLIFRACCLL
HMGR II inh = inhibitors of E. faecalis class II HMGR, primary screen, biochemical, Enterococcus faecalis; inhibition, % at 10 µM; purified E. faecalis HMGR, NADPH absorbance 340 nm kinetic; hit rate 0.41% among 190,000;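 active = inhibition above a set limit, the median over all tested compounds plus 3 SD, cut at about 9.5% in these data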;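 note: enzyme runs in reverse so mevalonate oxidation gives rising NADPH absorbance; 0% = complete reaction with DMSO and 100% = background rate lacking mevalonate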
PMI act satM6P = human PMI activators, high substrate, primary screen, biochemical, fluorescence intensity, near-saturating mannose 6-phosphate | hit rate 0.34% among 190,000 | coupled PMI enzyme assay, resazurin fluorescence, 20 min; stronger effect = higher value; 1 = untreated enzyme, 0 = substrate-free blank | activation factor at 20 µM | Mannose-6-phosphate isomerase (Homo sapiens), P34949;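 active = activation factor of 2 or more at 20 µM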
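Test system – human PMI in coupled enzyme assay · Timing – 20 min incubation at room temperature · Detection – Diaphorase-driven resazurin-to-resorufin fluorescence, excitation 544, emission 590 nm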
* marks the source's active call; other numbers are inactive results.

`Cc1c(NC(=S)N2CCN(c3ccc(F)cc3)CC2)c(=O)n(-c2ccccc2)n1C` gave Calpain2 inh -10, Rad51 HR inh 3, PMI activator 1, HMGR II inh -3 and PMI act satM6P 1.1.
O=C(CSc1nc(-c2ccc(F)cc2)nc2c1Cc1ccccc1O2)Nc1cccc(C(=O)O)c1 was read as Calpain2 inh 59*, Rad51 HR inh -6, PMI activator 1, HMGR II inh 0 and PMI act satM6P 1.
Screening CCCC1Cc2c(sc(NC(=S)NC(=O)c3ccccc3)c2C#N)CO1 (stereo not given) returned Calpain2 inh 53*, Rad51 HR inh -3, PMI activator 0.9, HMGR II inh -2 and PMI act satM6P 0.9.
CC(=O)Nc1ccc(O)c(-c2nc3ccccc3s2)c1 was read as Calpain2 inh inactive, Rad51 HR inh 0, PMI activator 0.9, HMGR II inh -6 and PMI act satM6P 0.8.
Screening CC(C)N(Cc1nc(-c2ccccc2)no1)C(=O)CN1C(=O)c2ccccc2C1=O returned Calpain2 inh 17, Rad51 HR inh -3, PMI activator 0.9, HMGR II inh 2 and PMI act satM6P 1.
For CC(=O)Nc1cccc(-c2nc3ccccc3s2)c1 the results were Calpain2 inh -20, Rad51 HR inh 24, PMI activator 0.9, HMGR II inh -2 and PMI act satM6P 0.9.
Cc1nc(SCC(=O)Nc2ccccc2)c2oc3ccccc3c2n1 was read as Calpain2 inh 46, Rad51 HR inh -3, PMI activator 0.9, HMGR II inh -3 and PMI act satM6P 1.
For CC(C)(C)Cc1nnc(NS(=O)(=O)c2ccccc2)s1 the results were Calpain2 inh -25, Rad51 HR inh -4, PMI activator 1, HMGR II inh 14* and PMI act satM6P 1.
Screening O=C(Nc1ccccc1)Nc1ccc2ncoc2c1 returned Calpain2 inh 31, Rad51 HR inh -5, PMI activator 0.9, HMGR II inh 0 and PMI act satM6P 0.8.
For CC(C)CCNC(=O)C1CC(c2cccc(F)c2)=NO1 (stereo not given) the results were Calpain2 inh -2 and Rad51 HR inh -9.
`CC(/C=C1\SC(=S)N(c2ccc(C(=O)O)cc2)C1=O)=C\c1ccccc1` gave Calpain2 inh 73*.
`CC(C)c1ccc(/C=C/C2=NNC(=O)CC2)cc1` gave Calpain2 inh 92*, Rad51 HR inh -7, PMI activator 1.1, HMGR II inh -2 and PMI act satM6P 1.1.
Cc1ccc(N/N=C(\Cc2nc3ccccc3[nH]2)c2ccccc2)cc1 was read as Calpain2 inh -29, PMI activator 1.5, HMGR II inh -5 and PMI act satM6P 2.2*.
Screening O=C(COC(=O)c1ccc(Br)o1)NCC1CCCO1 (stereo not given) returned Calpain2 inh -1, Rad51 HR inh 1, PMI activator 1, HMGR II inh 0 and PMI act satM6P 1.
For NC(=O)CSc1nnc(-c2ccc([N+](=O)[O-])cc2)o1 the results were Calpain2 inh -13, Rad51 HR inh -2, PMI activator 1.1, HMGR II inh 14* and PMI act satM6P 1.1.
`O=C(CSc1nc(-c2ccccc2)nc2c1Cc1ccccc1O2)Nc1ccccc1` gave Calpain2 inh -18, PMI activator 1, HMGR II inh 0 and PMI act satM6P 1.1.
Screening C=CCOc1c(Br)cc(CNc2nccs2)cc1OC returned Calpain2 inh -5, Rad51 HR inh -1, PMI activator 0.9, HMGR II inh 14* and PMI act satM6P 0.9.
`CCOC(=O)c1nc2c(ccc3ccccc32)cc1C` gave Calpain2 inh -71 and Rad51 HR inh 12.
Clc1cccc(N/N=C/c2ccc(N3CCOCC3)cc2)c1 was read as Calpain2 inh -33, Rad51 HR inh 3, PMI activator 1.4, HMGR II inh -4 and PMI act satM6P 2.3*.
`O=[N+]([O-])c1cc(Cl)cc(/C=N/NC(=S)Nc2ccc(S(=O)(=O)N3CCOCC3)cc2)c1O` gave Calpain2 inh 19 and Rad51 HR inh 9.
Cn1nc(C(F)(F)F)c2cc(NC(=O)OCc3ccc(C(C)(C)C)cc3)sc21 was read as Calpain2 inh 33, PMI activator 0.8, HMGR II inh 2 and PMI act satM6P 0.9.
`CC(/C=C1\SC(=S)N(NC(=O)c2ccc(C)cc2)C1=O)=C\c1ccccc1` gave Calpain2 inh -14, Rad51 HR inh -3, PMI activator 0.9, HMGR II inh -1 and PMI act satM6P 0.9.
Cc1nc(SCC(=O)NC(C)c2ccccc2)c2oc3ccccc3c2n1 (stereo not given) was read as Calpain2 inh 57*, Rad51 HR inh -1, PMI activator 1, HMGR II inh 1 and PMI act satM6P 1.1.
Cc1ccc(C(=O)OCCn2cc(C#N)c(=O)[nH]c2=O)cc1 was read as Calpain2 inh -11, Rad51 HR inh -163, PMI activator 1, HMGR II inh -1 and PMI act satM6P 0.9.
Screening Cc1cccc(NC(=O)Cn2c(=O)n(C)c3ccccc32)c1 returned Calpain2 inh -4, Rad51 HR inh 1, PMI activator 1, HMGR II inh 12* and PMI act satM6P 1.
`CCCOC(=O)c1cccc(Nc2nc(-c3cccnc3)nc3ccccc23)c1` gave Calpain2 inh -22, Rad51 HR inh 6, PMI activator 1, HMGR II inh 2 and PMI act satM6P 1.1.
Nc1cc(N)nc(CS)n1 was read as Calpain2 inh 1 and Rad51 HR inh 4.
CCNC(=O)Nn1c(-c2ccccc2)nc2ccccc2c1=O was read as Calpain2 inh 11, Rad51 HR inh -3, PMI activator 1, HMGR II inh -6 and PMI act satM6P 1.
For O=C(NCc1n[nH]c(=S)n1-c1cccc(Cl)c1)c1cccs1 the results were Calpain2 inh -15, Rad51 HR inh 6, PMI activator 1, HMGR II inh -4 and PMI act satM6P 0.9.
Cc1nc(-c2ccc(S(=O)(=O)Nc3cccc(S(N)(=O)=O)c3)s2)cs1 was read as Calpain2 inh 10 and Rad51 HR inh 13.
